Data on 1 compound can be found in paper PMC9050161 (RSC Advances, 2020).

The target of one data set is BCRP (Homo sapiens, UniProt Q9UNQ0). Description: M2 excretion in HeLa1A9 cells after shRNA knock-down of BCRP. It is filed as cell-based. In a few lines:
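shRNA plasmid against BCRP, MRP1, MRP3 or MRP4 transfected into UGT1A9-expressing HeLa cells, then exposed to 5 μM test compound in HBSS. Medium sampled at 30–120 min with replacement; cells collected at 120 min. UHPLC gave extracellular and intracellular glucuronide, excretion rate, efflux clearance (excretion rate/intracellular concentration) and fraction metabolized (fmet), each compared with control. Triplicate.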

Another data set has as its target T1, CYP1A2 (Homo sapiens, UniProt P05177).
T1 sequence (P05177 1-516): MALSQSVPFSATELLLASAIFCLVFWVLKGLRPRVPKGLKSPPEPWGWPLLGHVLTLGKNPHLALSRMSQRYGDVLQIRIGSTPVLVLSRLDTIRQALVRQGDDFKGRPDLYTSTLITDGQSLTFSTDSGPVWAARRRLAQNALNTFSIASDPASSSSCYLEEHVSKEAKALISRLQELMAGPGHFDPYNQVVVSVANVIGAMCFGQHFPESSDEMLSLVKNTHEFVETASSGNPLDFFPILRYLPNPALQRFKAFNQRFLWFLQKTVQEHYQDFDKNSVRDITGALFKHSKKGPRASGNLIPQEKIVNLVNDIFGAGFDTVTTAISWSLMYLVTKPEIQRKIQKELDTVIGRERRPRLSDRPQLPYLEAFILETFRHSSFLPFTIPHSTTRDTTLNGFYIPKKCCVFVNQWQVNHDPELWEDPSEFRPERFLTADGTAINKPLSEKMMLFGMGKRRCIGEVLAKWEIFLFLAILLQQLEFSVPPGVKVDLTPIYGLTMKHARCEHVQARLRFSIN
The data set can be described thus: Inhibition of CYP1A2. In kind it is biochemical. In a few lines:
(§1)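 Recombinant human CYPs at 0.05 mg mL−1 protein, each with its probe substrate near Km: ethoxyresorufin 1 μM (CYP1A1), phenacetin 100 μM (CYP1A2), nifedipine 40 μM (CYP3A4, 3A5). Incubated at 37 °C without (control) or with test compound at 1, 10 and 100 μM. Supernatant analysed by UHPLC-TQD-MS; activity relative to control; triplicate.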

For a further data set, the target named is T2, CYP2B6 (Homo sapiens, UniProt P20813).
T2 sequence (P20813 1-491): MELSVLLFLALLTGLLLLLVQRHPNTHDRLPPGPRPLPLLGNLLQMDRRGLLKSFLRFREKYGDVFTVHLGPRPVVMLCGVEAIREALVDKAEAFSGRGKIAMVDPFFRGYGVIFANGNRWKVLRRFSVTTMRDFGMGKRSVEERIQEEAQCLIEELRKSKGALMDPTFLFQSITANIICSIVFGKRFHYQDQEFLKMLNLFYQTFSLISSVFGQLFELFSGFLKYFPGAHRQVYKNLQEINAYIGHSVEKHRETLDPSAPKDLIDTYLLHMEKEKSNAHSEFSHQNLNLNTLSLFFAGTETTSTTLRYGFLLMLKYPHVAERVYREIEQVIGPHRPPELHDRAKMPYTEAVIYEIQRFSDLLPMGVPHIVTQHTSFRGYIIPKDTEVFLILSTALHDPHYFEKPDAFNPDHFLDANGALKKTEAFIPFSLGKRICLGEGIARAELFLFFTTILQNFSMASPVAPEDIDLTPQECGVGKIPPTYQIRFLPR
Description: Inhibition of CYP2B6. It is filed as biochemical. In a few lines: (§2)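 Recombinant human CYPs at 0.1 mg mL−1 protein, each with its probe substrate near Km: coumarin 100 μM (2A6), bupropion 100 μM (2B6), paclitaxel 60 μM (2C8), tolbutamide 200 μM (2C9), mephenytoin 100 μM (2C19), chlorzoxazone 200 μM (2E1). Incubated at 37 °C with or without test compound at 1, 10 or 100 μM. UHPLC-TQD-MS read-out; triplicate.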

A further data set concerns the target CYP2C9 (Homo sapiens, UniProt P11712). The data set can be described thus: Inhibition of CYP2C9. It is filed as biochemical. In a few lines: as §2
The target in another data set is CYP3A5 (Homo sapiens, UniProt P20815). Description: Inhibition of CYP3A5. It is filed as biochemical. The following applies: PI-103 1, 10 and 100 μM. In a few lines:
as §1

In another data set the target is T3, UGT1A7 (Homo sapiens, UniProt Q9HAW7).
T3 sequence (Q9HAW7 26-530): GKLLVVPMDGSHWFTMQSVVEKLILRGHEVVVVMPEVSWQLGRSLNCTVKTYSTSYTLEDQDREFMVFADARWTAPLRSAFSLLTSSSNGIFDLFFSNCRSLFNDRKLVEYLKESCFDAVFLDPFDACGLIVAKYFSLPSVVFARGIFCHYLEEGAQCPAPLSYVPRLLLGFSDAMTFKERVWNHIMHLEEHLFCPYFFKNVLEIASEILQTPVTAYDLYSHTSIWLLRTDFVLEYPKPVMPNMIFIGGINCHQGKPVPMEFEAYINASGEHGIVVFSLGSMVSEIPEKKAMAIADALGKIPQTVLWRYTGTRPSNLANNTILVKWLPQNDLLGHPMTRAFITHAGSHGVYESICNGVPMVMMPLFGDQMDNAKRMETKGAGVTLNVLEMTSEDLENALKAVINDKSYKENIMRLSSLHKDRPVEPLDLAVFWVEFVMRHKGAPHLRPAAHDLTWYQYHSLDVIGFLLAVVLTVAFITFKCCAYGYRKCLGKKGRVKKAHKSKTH
Description: Inhibition of UGT1A7. In kind it is biochemical. In a few lines:
(§3)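 Recombinant human UGTs screened with probe substrates: β-estradiol for UGT1A1, propofol for 1A9, and 4-methylumbelliferone for 1A3, 1A6, 1A7, 1A8, 1A10, 2B4, 2B7, 2B10, 2B15 and 2B17. Incubated at 37 °C without (control) or with test compound at 1, 10 or 100 μM. Glucuronide formation measured relative to control; triplicate.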

Another data set addresses UGT2B10 (Homo sapiens, UniProt P36537). Description: Inhibition of UGT2B10. The following applies: PI-103 1, 10 and 100 μM. In kind it is biochemical. In a few lines: as §3
Another data set has as its system p110δ. The settings on record: cited from earlier work.
In the next data set the test system is p110γ. The settings on record: cited from earlier work.
A further data set has as its system DNA-PK. The settings on record: cited from earlier work.
Data set [1] relates to normal hematopoietic progenitors. The settings on record: cited from earlier work.

The structures appear in SMILES notation.

Chain of CYP2C9 (P11712 whole entry): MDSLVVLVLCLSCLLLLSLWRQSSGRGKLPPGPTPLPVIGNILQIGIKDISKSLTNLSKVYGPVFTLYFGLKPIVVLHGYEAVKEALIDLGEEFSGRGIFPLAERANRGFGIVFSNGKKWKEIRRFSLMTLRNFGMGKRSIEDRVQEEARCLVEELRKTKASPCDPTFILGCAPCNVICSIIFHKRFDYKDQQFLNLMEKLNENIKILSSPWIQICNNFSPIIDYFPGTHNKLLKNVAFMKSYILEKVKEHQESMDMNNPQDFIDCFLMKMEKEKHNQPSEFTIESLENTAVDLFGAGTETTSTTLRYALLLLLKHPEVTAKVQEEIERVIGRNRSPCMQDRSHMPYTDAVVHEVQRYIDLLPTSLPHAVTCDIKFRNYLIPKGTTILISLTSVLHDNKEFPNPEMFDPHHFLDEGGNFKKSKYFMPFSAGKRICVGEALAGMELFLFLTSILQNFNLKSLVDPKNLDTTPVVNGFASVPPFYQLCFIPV
Chain of BCRP (Q9UNQ0 whole entry): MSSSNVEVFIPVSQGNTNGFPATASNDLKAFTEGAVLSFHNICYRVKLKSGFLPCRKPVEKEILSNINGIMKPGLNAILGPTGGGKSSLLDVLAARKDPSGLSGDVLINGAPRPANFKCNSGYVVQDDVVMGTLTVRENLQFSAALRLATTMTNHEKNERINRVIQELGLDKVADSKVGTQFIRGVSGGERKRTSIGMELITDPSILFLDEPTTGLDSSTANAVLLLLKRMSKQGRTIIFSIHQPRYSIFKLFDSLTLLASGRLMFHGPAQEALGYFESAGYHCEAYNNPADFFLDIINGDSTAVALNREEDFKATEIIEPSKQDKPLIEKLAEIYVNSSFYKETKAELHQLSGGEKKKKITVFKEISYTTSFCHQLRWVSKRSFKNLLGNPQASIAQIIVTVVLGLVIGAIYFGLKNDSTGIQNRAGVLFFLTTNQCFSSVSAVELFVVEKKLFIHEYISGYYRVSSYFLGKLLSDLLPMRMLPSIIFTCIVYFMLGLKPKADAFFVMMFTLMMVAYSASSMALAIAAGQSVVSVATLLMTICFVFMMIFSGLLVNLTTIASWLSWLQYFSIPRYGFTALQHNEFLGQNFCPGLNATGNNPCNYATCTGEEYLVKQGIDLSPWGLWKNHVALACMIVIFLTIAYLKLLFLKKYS
Chain of UGT2B10 (P36537 24-528): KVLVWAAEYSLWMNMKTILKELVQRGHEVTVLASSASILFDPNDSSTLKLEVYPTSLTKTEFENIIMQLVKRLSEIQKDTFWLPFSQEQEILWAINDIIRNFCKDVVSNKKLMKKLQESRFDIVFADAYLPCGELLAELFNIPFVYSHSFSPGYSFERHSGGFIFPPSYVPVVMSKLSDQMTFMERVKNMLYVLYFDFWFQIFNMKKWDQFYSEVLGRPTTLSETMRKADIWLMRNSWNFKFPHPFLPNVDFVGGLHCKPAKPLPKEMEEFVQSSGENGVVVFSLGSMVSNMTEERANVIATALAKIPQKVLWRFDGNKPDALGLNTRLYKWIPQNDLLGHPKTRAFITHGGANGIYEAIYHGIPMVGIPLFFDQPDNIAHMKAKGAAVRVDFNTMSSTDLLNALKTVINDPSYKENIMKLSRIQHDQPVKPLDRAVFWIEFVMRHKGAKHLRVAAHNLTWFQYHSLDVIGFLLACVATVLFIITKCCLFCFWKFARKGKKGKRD
Chain of CYP3A5 (P20815 whole entry): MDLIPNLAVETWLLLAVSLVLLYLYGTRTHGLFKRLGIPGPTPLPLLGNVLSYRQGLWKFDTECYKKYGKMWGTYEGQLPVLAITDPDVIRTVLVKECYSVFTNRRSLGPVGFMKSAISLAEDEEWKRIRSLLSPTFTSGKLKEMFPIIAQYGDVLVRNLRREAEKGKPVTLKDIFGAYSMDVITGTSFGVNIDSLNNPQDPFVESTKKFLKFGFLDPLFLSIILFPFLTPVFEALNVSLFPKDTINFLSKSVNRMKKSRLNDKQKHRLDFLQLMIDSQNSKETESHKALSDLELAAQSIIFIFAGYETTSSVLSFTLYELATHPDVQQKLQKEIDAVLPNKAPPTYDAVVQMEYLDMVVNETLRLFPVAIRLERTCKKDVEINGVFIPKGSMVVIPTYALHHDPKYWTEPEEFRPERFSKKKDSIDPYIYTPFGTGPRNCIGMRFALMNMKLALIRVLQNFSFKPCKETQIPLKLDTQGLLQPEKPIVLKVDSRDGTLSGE

As usually defined, the IC50 is the midpoint of a concentration-inhibition curve. The term Ki denotes a measure of affinity in units of concentration, obtained from inhibition or displacement. Lower therefore signals a stronger hold on the target. Consider `Oc1cccc(-c2nc(N3CCOCC3)c3oc4ncccc4c3n2)c1` [PI-103], for which, at BCRP, the “reduction in fraction of metabolized (fmet) PI-103” value amounted to 27.6%. The IC50 is 370 ± 40 nM against CYP1A2; 2250 ± 280 nM against CYP2B6; 1160 ± 150 nM on CYP2C9; 6250 ± 840 nM at UGT1A7; […] in the data set on p110δ; 150 nM in the data set on p110γ. The 50% inhibitory concentration (IC50) in the data set with DNA-PK is […]. In addition, the Ki was found to be 380 ± 30 nM on CYP1A2, 640 ± 220 nM at CYP2B6, 560 ± 120 nM at CYP2C9 and 5640 ± 600 nM at UGT1A7. The residual activity at CYP1A2 (CYP1A2, 100 μM PI-103) is 8.63 % of the negative control; on CYP2B6 (CYP2B6, 100 μM PI-103), 29.70 % of the negative control; on CYP2C9 (CYP2C9, 100 μM PI-103), 14.22 % of the negative control. Further, the Type of inhibition entry is “Noncompetitive” at CYP1A2 (CYP1A2, phenacetin); “Mixed-type” at CYP2B6 (CYP2B6, bupropion); “Mixed-type” on CYP2C9 (CYP2C9, tolbutamide); “Noncompetitive” at UGT1A7 (UGT1A7, 4-MU). In addition, the α is 5.09 ± 4.48 on CYP2B6 (CYP2B6, bupropion, mixed-type model (selected)) and 2.45 ± 0.94 on CYP2C9 (CYP2C9, tolbutamide, mixed-type model (selected)). Also, the values for the inhibitory effect result on CYP3A5 and against UGT2B10 were “negligible or weak” and “negligible”, respectively. Further, the “impact on normal hematopoietic progenitors” value in [1] is on record as “little impact”.
